Laboratory results reported in article PMC2910176 (Food and chemical toxicology : an international journal …, 2010).

Legend:
Hs-68 = assay: MTT cell viability assay in normal skin fibroblasts Hs-68; assay type: cell-based, human; details: for inhibition of cell proliferation in human normal skin fibroblasts: 3.125–25 μg/ml; for Concentration producing 50% growth inhibition (IC50): Hs-68 normal skin fibroblasts, 48 hours, MTT
[1] = tested on: cancer cell lines HepG2, MCF-7 and MDA-MB-231; assay: Anti-proliferative activity in cancer cell lines; assay type: cell-based, human; details: dose-dependent, three cancer cell lines
[2] = tested on: human peripheral blood mononuclear cells (PBMC); details: ref Yadav et al., 2005; cited from earlier work
[3] = tested on: human peripheral blood mononuclear cells (PBMC); details: ref Yadav et al., 2005; cited from earlier work; remark: listed apart in the source
HepG2 = assay: MTT cell viability assay in HepG2; assay type: cell-based, human; details: for Concentration producing 50% growth inhibition (IC50): HepG2, 48 hours, MTT
MCF-7 = assay: MTT cell viability assay in MCF-7; assay type: cell-based, human; details: for Concentration producing 50% growth inhibition (IC50): MCF-7, 48 hours, MTT
MDA-MB-231 = assay: MTT cell viability assay in MDA-MB-231; assay type: cell-based, human; details: for Concentration producing 50% growth inhibition (IC50): MDA-MB-231, 48 hours, MTT
[4] = tested on: human peripheral blood mononuclear cells (PBMC); assay: PBMC proliferation; assay type: cell-based; details: 72 hours, with polymyxin B; α-turmerone 10 or 15 μg/ml, ar-turmerone 5-15 μg/ml
Outline: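 PHA-activated PBMC (PHA 10 μg/ml final; polymyxin B 10 μg/ml present to bind LPS) were incubated 72 h with test compound at 5, 10 or 15 μg/ml, with matched vehicle. [methyl-3H]-thymidine (0.5 μCi/well) was added for the final 6 h. Cells were harvested onto glass-fibre filters for scintillation counting. Results are % cpm relative to untreated control, mean of 8 donors.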

[5] = tested on: human peripheral blood mononuclear cells (PBMC); assay: Cytokine production by PBMC; assay type: cell-based; details: for TNF-α production in PHA-activated PBMC / IFN-γ production in PHA-activated PBMC / IL-2 production in PHA-activated PBMC: 24 hours; for TNF-α production in PHA-activated PBMC: 10 and 15 μg/ml; for IFN-γ production in PHA-activated PBMC / IL-2 production in PHA-activated PBMC: data not shown
Outline: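 PBMC came from buffy coat by Ficoll density separation, with ≥95% trypan-blue viability, at 4 × 10^5/well. Resting or PHA-activated (10 μg/ml final) cells received test compound at 5, 10 or 15 μg/ml, with matched vehicle, for 24 h. Supernatants were recovered by centrifugation (300×g), stored at −80°C and assayed for IL-2, IFN-γ and TNF-α by ELISA. There were 8 donors, four wells each, reported as mean + SD; the statistic was an unpaired t-test versus control.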

MDA-MB-231 cells [6] = assay: Cell cycle analysis; assay type: cell-based, human; details: MDA-MB-231, after treatment
Outline: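 MDA-MB-231 cells (3 × 10^5/well, 6-well) were plated overnight and then treated with test compound (30–45 μg/ml). They were fixed in 70% v/v ethanol at 4°C overnight and stained with PI (20 μg/ml) plus RNase A (10 μg/ml) for 30 min at 37°C in the dark. Flow cytometry collected 10,000 cells per sample, and cell cycle and apoptotic peaks were modelled; n=3.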

MDA-MB-231 cells [7] = assay: DNA fragmentation assay; assay type: cell-based, human; details: MDA-MB-231, 24 and 48 hours
Outline: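 MDA-MB-231 cells (1 × 10^6) were attached for 24 h in 100 mm dishes, then given test compound (40–80 μg/ml) or 0.4% v/v ethanol for 24 or 48 h. Lysis was 15 min at 37°C in 200 mM Tris-HCl, 100 mM EDTA, 1% SDS, pH 8.3. RNase A, then proteinase K, each ran 90 min at 56°C, followed by ethanol/sodium acetate precipitation. DNA ran on 1.5% agarose with ethidium bromide beside a 100 bp marker; n=3.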

MDA-MB-231 cells [8] = assay: Annexin V-FITC/PI staining assay; assay type: cell-based, human; details: MDA-MB-231, 24 hours
Outline: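 MDA-MB-231 cells (3 × 10^5/well) were exposed to test compound at various concentrations for 24 h. They were washed twice in 1X binding buffer, then labelled with annexin-V FITC plus PI for 15 min at room temperature in the dark, and analysed by flow cytometry. Annexin-V+ PI− (lower right quadrant) was taken as early apoptosis. Three independent experiments were run.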

MDA-MB-231 cells [9] = assay: Western blot analysis of apoptosis and proliferation proteins; assay type: cell-based, human; details: MDA-MB-231, 40 or 60 μg/ml
Outline: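 MDA-MB-231 cells (1 × 10^6) were treated with test compound (40 or 60 μg/ml) or 0.4% v/v ethanol for 24 or 48 h. Lysis used 2% SDS, 10% glycerol, […] Tris-HCl, pH 6.8, on ice, then 95°C for 10 min. Lysates ran on 12% SDS-PAGE onto PVDF and were blocked in 5% milk/TBST. Primaries (overnight) were Bcl-2 and procaspases-3/-8 at 1:100 and cyclin D at 1:200; the β-actin loading control was 1:2000. HRP secondary was used with ECL; three independent experiments.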

| Concentration producing 50% growth inhibition (IC50) (HepG2) [µg/mL] | Concentration producing 50% growth inhibition (IC50) (MCF-7) [µg/mL] | Concentration producing 50% growth inhibition (IC50) (MDA-MB-231) [µg/mL] | Structure (SMILES) | inhibition of cell proliferation in human normal skin fibroblasts (Hs-68) | proliferation of cancer cells [1] | Concentration producing 50% growth inhibition (IC50) (Hs-68) [µg/mL] | proliferation of PHA-activated PBMC [4] | TNF-α production in PHA-activated PBMC [5] | IFN-γ production in PHA-activated PBMC [5] | IL-2 production in PHA-activated PBMC [5] | other results |
| --- | --- | --- | --- | --- | --- | --- | --- | --- | --- | --- | --- |
| – | – | – | O=C(/C=C/c1ccc(O)cc1)CC(=O)/C=C/c1ccc(O)cc1 [Bisdemethoxycurcumin, bisdemethoxycurcumin] | did not induce any significant inhibition | significantly inhibited | – | – | – | – | – | – |
| – | – | – | COc1cc(/C=C/C(=O)CC(=O)/C=C/c2ccc(O)c(OC)c2)ccc1O [Curcumin, curcumin] | – | significantly inhibited | – | – | – | – | – | PHA-induced proliferation in PBMC [2]: inhibited; IL-2 production in PBMC (PHA-induced) [3]: inhibited |
| – | – | – | COc1cc(/C=C/C(O)=C/C(=O)/C=C/c2ccc(O)cc2)ccc1O [Demethoxycurcumin, demethoxycurcumin] | did not induce any significant inhibition | significantly inhibited | – | – | – | – | – | – |
| >100 | >100 | >100 | CC(C)=CC(=O)C[C@H](C)c1ccc(C)cc1 [ar-turmerone] | did not induce any significant inhibition | – | >100 | significantly stimulate | significantly increased | neither α-turmerone (AL) nor ar-turmerone (AR) further altered | neither α-turmerone (AL) nor ar-turmerone (AR) further altered | IFN-γ production in resting PBMC ([5]; 24 hours, 5, 10 or 15 μg/ml): significantly increased; IL-2 production in resting PBMC ([5]; 24 hours, 5, 10 or 15 μg/ml): significantly increased; TNF-α production in resting PBMC ([5]; 24 hours, 5, 10 or 15 μg/ml): significantly increased |
| 32.9 | 41.8 | 30.2 | CC(C)=CC(=O)CC(C)C1C=CC(C)=CC1 (stereo not drawn) [α-turmerone] | did not induce any significant inhibition | significantly inhibited | >100 | significantly stimulate | significantly increased | neither α-turmerone (AL) nor ar-turmerone (AR) further altered | neither α-turmerone (AL) nor ar-turmerone (AR) further altered | inhibition of cell proliferation compared to the control (HepG2; HepG2, 50 μg/ml, 48 hours): ~70%; inhibition of cell proliferation compared to the control (MCF-7; MCF-7, 50 μg/ml, 48 hours): ~70%; inhibition of cell proliferation compared to the control (MDA-MB-231; MDA-MB-231, 50 μg/ml, 48 hours): ~70%; cell cycle arrest (MDA-MB-231 cells [6]): no arrest at any phase of the cell cycle; DNA fragmentation (MDA-MB-231 cells [7]): detected; proportion of early apoptosis cells (Annexin V-FITC positive and PI negative) (MDA-MB-231 cells [8]): increased with the concentrations; Bcl-2 expression (MDA-MB-231 cells [9]): slightly down-regulated; cleaved PARP (MDA-MB-231 cells [9]): observed; expression level of pro-caspase-3 (MDA-MB-231 cells [9]): significantly decreased; expression level of pro-caspase-8 (MDA-MB-231 cells [9]): significantly decreased; expression of cyclin D1 (MDA-MB-231 cells [9]): significantly decreased; proteolytic cleavage of pro-caspase-9 (fragments p35 and p37) (MDA-MB-231 cells [9]): observed |
